Data published in ChEMBL document CHEMBL1123237 (J Med Chem, 1986).

Tests used:
Type in all cases: functional, Artery
[1] = system: Rattus norvegicus; assay: Maximum change aortic blood pressure in conscious renal (1clip/2kidney) hypertensive rats at dose 30 mg/kg administered orally at 6 hr.; conditions: route oral
[2] = system: Rattus norvegicus; assay: Maximum change aortic blood pressure in conscious renal (1clip/2kidney) hypertensive rats at dose 10 mg/kg administered orally at 6 hr.; conditions: route oral
[3] = system: Rattus norvegicus; assay: Baseline mean aortic blood pressure in conscious renal (1clip/2kidney) hypertensive rats at dose 1 mg/kg administered orally.
Method in brief: (§1)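 Oral dosing in rats cannulated for aortic blood pressure monitoring. Only rats with mean aortic pressure >160 mmHg were used; they weighed 280-320 g at cannulation. Rats had free access to standard chow and tap water on a 12-h dark/12-h light cycle. The value is the pre-dose mean aortic pressure, given as mean ± 1 SEM; 3-6 rats per dose.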

[4] = system: Rattus norvegicus; assay: Baseline mean aortic blood pressure in conscious renal (1clip/2kidney) hypertensive rats at dose 3 mg/kg administered orally.; method in brief: as §1
[5] = system: Rattus norvegicus; assay: Maximum change aortic blood pressure in conscious renal (1clip/2kidney) hypertensive rats at dose 3 mg/kg administered orally at 2 hr.; conditions: route oral
[6] = system: Rattus norvegicus; assay: Baseline mean aortic blood pressure in conscious renal (1clip/2kidney) hypertensive rats at dose 10 mg/kg administered orally.; method in brief: as §1
[7] = system: Rattus norvegicus; assay: Baseline mean aortic blood pressure in conscious renal (1clip/2kidney) hypertensive rats at dose 30 mg/kg administered orally.; method in brief: as §1
[8] = system: Rattus norvegicus; assay: Maximum change aortic blood pressure in conscious renal (1clip/2kidney) hypertensive rats at dose 1 mg/kg administered orally at 9 hr.; conditions: route oral
[9] = system: Rattus norvegicus; assay: Maximum change aortic blood pressure in conscious renal (1clip/2kidney) hypertensive rats at dose 30 mg/kg administered orally at 10 hr; conditions: route oral
[10] = system: Rattus norvegicus; assay: Maximum change aortic blood pressure in conscious renal (1clip/2kidney) hypertensive rats at dose 0.3 mg/kg administered orally at 5 hr.; conditions: route oral
[11] = system: Rattus norvegicus; assay: Maximum change aortic blood pressure in conscious renal (1clip/2kidney) hypertensive rats at dose 1 mg/kg administered orally at 6 hr.; conditions: route oral
[12] = system: Rattus norvegicus; assay: Baseline mean aortic blood pressure in conscious renal (1clip/2kidney) hypertensive rats at dose 0.3 mg/kg administered orally.; method in brief: as §1
[13] = system: Rattus norvegicus; assay: Maximum change aortic blood pressure in conscious renal (1clip/2kidney) hypertensive rats at dose 3 mg/kg administered orally at 6 hr.; conditions: route oral
[14] = system: Rattus norvegicus; assay: Maximum change aortic blood pressure in conscious renal (1clip/2kidney) hypertensive rats at dose 30 mg/kg administered orally at 9 hr.; conditions: route oral
[15] = system: Rattus norvegicus; assay: Maximum change aortic blood pressure in conscious renal (1clip/2kidney) hypertensive rats at dose 30 mg/kg administered orally; conditions: route oral
[16] = system: Rattus norvegicus; assay: Baseline mean aortic blood pressure in conscious renal (1clip/2kidney) hypertensive rats at dose 30 mg/kg administered orally; conditions: route oral; method in brief: as §1
[17] = system: Rattus norvegicus; assay: Maximum change aortic blood pressure in conscious renal (1clip/2kidney) hypertensive rats at dose 0.3 mg/kg administered orally at 2 hr.; conditions: route oral
[18] = system: Rattus norvegicus; assay: Baseline mean aortic blood pressure in conscious renal (1clip/2kidney) hypertensive rats at dose 1 mg/kg administered orally; conditions: route oral; method in brief: as §1
[19] = system: Rattus norvegicus; assay: Maximum change aortic blood pressure in conscious renal (1clip/2kidney) hypertensive rats at dose 1 mg/kg administered orally at 10 hr; conditions: route oral
[20] = system: Rattus norvegicus; assay: Maximum change aortic blood pressure in conscious renal (1clip/2kidney) hypertensive rats at dose 30 mg/kg administered orally at 8 hr.; conditions: route oral
[21] = system: Rattus norvegicus; assay: Maximum change aortic blood pressure in conscious renal (1clip/2kidney) hypertensive rats at dose 3 mg/kg administered orally at 5 hr.; conditions: route oral
[22] = system: Rattus norvegicus; assay: Maximum change aortic blood pressure in conscious renal (1clip/2kidney) hypertensive rats at dose 1 mg/kg administered orally at 8 hr.; conditions: route oral
[23] = system: Rattus norvegicus; assay: Maximum change aortic blood pressure in conscious renal (1clip/2kidney) hypertensive rats at dose 10 mg/kg administered orally at 4 hr.; conditions: route oral
[24] = system: Rattus norvegicus; assay: Maximum change aortic blood pressure in conscious renal (1clip/2kidney) hypertensive rats at dose 10 mg/kg administered orally at 10 hr.; conditions: route oral
[25] = system: Rattus norvegicus; assay: Maximum change aortic blood pressure in conscious renal (1clip/2kidney) hypertensive rats at dose 30 mg/kg administered orally at 6 hr; conditions: route oral
[26] = system: Rattus norvegicus; assay: Maximum change aortic blood pressure in conscious renal (1clip/2kidney) hypertensive rats at dose 3 mg/kg administered orally at 8 hr.; conditions: route oral
[27] = system: Rattus norvegicus; assay: Maximum change aortic blood pressure in conscious renal (1clip/2kidney) hypertensive rats at dose 1 mg/kg administered orally at 7 hr.; conditions: route oral
[28] = system: Rattus norvegicus; assay: Maximum change aortic blood pressure in conscious renal (1clip/2kidney) hypertensive rats at dose 10 mg/kg administered orally at 5 hr.; conditions: route oral
[29] = system: Rattus norvegicus; assay: Maximum change aortic blood pressure in conscious renal (1clip/2kidney) hypertensive rats at dose 1 mg/kg administered orally at 4 hr.; conditions: route oral
[30] = system: Rattus norvegicus; assay: Maximum change aortic blood pressure in conscious renal (1clip/2kidney) hypertensive rats at dose 0.3 mg/kg administered orally at 10 hr.; conditions: route oral
[31] = system: Rattus norvegicus; assay: Maximum change aortic blood pressure in conscious renal (1clip/2kidney) hypertensive rats at dose 10 mg/kg administered orally at 5 hr; conditions: route oral
[32] = system: Rattus norvegicus; assay: Maximum change aortic blood pressure in conscious renal (1clip/2kidney) hypertensive rats at dose 1 mg/kg administered orally at 1 hr; conditions: route oral

C[C@H](N[C@@H](CCc1ccccc1)C(=O)O)C(=O)N1CCC[C@H]1C(=O)O [ENALAPRILAT ANHYDROUS]
MABP [1]: -70 mmHg
MABP [2]: -57 mmHg
MABP [3]: 188 mmHg
MABP [4]: 188 mmHg
MABP [5]: -54 mmHg
MABP [6]: 188 mmHg
MABP [7]: 176 mmHg
MABP [8]: -51 mmHg

CCOC(=O)[C@@H](CCc1ccccc1)N[C@@H](C)C(=O)N1Cc2ccccc2C[C@H]1C(=O)O
MABP [9]: -11 mmHg
MABP [7]: 172 mmHg

CCOC(=O)[C@H](CCc1ccccc1)N[C@@H](C)C(=O)N1Cc2cc(OC)c(OC)cc2C[C@H]1C(=O)O [MOEXIPRIL]
MABP [10]: -41 mmHg
MABP [2]: -113 mmHg
MABP [11]: -43 mmHg
MABP [3]: 182 mmHg
MABP [4]: 179 mmHg
MABP [6]: 205 mmHg
MABP [12]: 201 mmHg
MABP [13]: -39 mmHg

CCOC(=O)[C@H](CCc1ccccc1)N[C@@H](C)C(=O)N1Cc2ccccc2C[C@@H]1C(=O)O
MABP [14]: -20 mmHg
MABP [7]: 187 mmHg

CC(CS)C(=O)N1Cc2ccccc2C1C(=O)O (racemic)
MABP [15]: 0 mmHg
MABP [16]: 165 mmHg

C[C@H](CS)C(=O)N1CCC[C@H]1C(=O)O [CAPTOPRIL]
MABP [17]: -25 mmHg

CCOC(=O)C(CCc1ccccc1)NC(C)C(=O)N1Cc2ccccc2CC1C(=O)OCC (stereo unspecified)
MABP [18]: 208 mmHg
MABP [19]: -69 mmHg

CCOC(=O)[C@H](CCc1ccccc1)N[C@@H](C)C(=O)N1Cc2cc(OC)c(OC)cc2C[C@@H]1C(=O)O
MABP [7]: 178 mmHg
MABP [20]: -16 mmHg

CCOC(=O)[C@H](CCc1ccccc1)N[C@@H](C)C(=O)N1CCC[C@H]1C(=O)O
MABP [10]: -79 mmHg
MABP [3]: 175 mmHg
MABP [4]: 200 mmHg
MABP [21]: -112 mmHg
MABP [6]: 199 mmHg
MABP [22]: -43 mmHg
MABP [23]: -112 mmHg
MABP [12]: 201 mmHg

CCOC(=O)[C@H](CCc1ccccc1)N[C@@H](C)C(=O)N1Cc2ccccc2[C@H]1C(=O)O
MABP [6]: 200 mmHg
MABP [24]: -80 mmHg

CCOC(=O)C(CCc1ccccc1)N1C(=O)C2Cc3ccccc3CN2C(=O)C1C (stereo unspecified) [DIKETOPIPERAZINE DERIVATIVE OF QUINAPRIL]
MABP [25]: -28 mmHg
MABP [16]: 186 mmHg

O=C(O)C1c2ccccc2CN1C(=O)CCS (stereo unspecified)
MABP [9]: -15 mmHg
MABP [16]: 174 mmHg

COc1cc2c(cc1OC)CN(C(=O)C(C)NC(CCc1ccccc1)C(=O)O)C(C(=O)O)C2 (stereo unspecified)
MABP [2]: -52 mmHg
MABP [3]: 199 mmHg
MABP [4]: 199 mmHg
MABP [6]: 199 mmHg
MABP [22]: -20 mmHg
MABP [7]: 181 mmHg
MABP [20]: -107 mmHg
MABP [26]: -52 mmHg

C[C@H](N[C@@H](CCc1ccccc1)C(=O)O)C(=O)N1Cc2ccccc2C[C@H]1C(=O)O
MABP [14]: -89 mmHg
MABP [3]: 199 mmHg
MABP [27]: -44 mmHg
MABP [4]: 199 mmHg
MABP [5]: -45 mmHg
MABP [6]: 199 mmHg
MABP [7]: 192 mmHg
MABP [28]: -76 mmHg

CCOC(=O)[C@H](CCc1ccccc1)N[C@@H](C)C(=O)N1Cc2ccccc2C[C@H]1C(=O)O
MABP [29]: -54 mmHg
MABP [30]: -50 mmHg
MABP [31]: -87 mmHg
MABP [3]: 196 mmHg
MABP [4]: 188 mmHg
MABP [21]: -62 mmHg
MABP [6]: 181 mmHg
MABP [12]: 157 mmHg

CC(NC(CCc1ccccc1)C(=O)O)C(=O)N1Cc2ccccc2C1C(=O)O (stereo unspecified)
MABP [4]: 195 mmHg
MABP [26]: -74 mmHg

CC(CS)C(=O)N1Cc2ccccc2CC1C(=O)O (stereo unspecified)
MABP [3]: 185 mmHg
MABP [32]: -45 mmHg

CCOC(=O)[C@@H](CCc1ccccc1)N[C@@H](C)C(=O)N1Cc2cc(OC)c(OC)cc2C[C@H]1C(=O)O
MABP [7]: 177 mmHg
MABP [20]: -15 mmHg
